Assays:
Glutamate NMDA receptor [1] = experiment: Displacement of [3H]MK-801 from rat brain NMDA receptor
How it was run: (§1)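 [³H]MK-801 at 5 nM is bound to rat brain membranes, with the co-agonists glutamic acid and glycine added. Incubation lasts 2 h, close to equilibrium. Nonspecific binding is binding to closed channels: no glutamate or glycine, with D-APV and 5,7-DCKA added. The standard buffer is 50 mM Tris, switched to 10 mM Tris for buffer-sensitive inhibition. Replicate counts are given per value.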

Glutamate NMDA receptor [2] = experiment: Displacement of [3H]MK-801 from NMDA receptor in rat brain in presence of 100 uM spermine; assay type: tissue-based; how it was run: as §1
Glutamate NMDA receptor [3] = experiment: Displacement of [3H]MK801 from rat brain NMDA receptor in presence of 30 uM spermine; how it was run: as §1
Glutamate NMDA receptor [4] = experiment: Stimulation of [3H]MK-801 binding to rat brain NMDA receptor; how it was run: as §1

SMILES | IC50 (Glutamate NMDA receptor [1]) | spermine attenuation ratio (Glutamate NMDA receptor [2]) | spermine attenuation ratio (Glutamate NMDA receptor [3]) | EC50 (Glutamate NMDA receptor [4])
Cc1cc(CCCCN)sc1CCCCCCCCN | 1.62 µM | 3.9 |  | 
CCc1cc(CCCCN)sc1CCCCCCCCN | 3.23 µM | 2.67 |  | 
NCCCCCCCCc1ccc(CCCCN)s1 | 0.54 µM | 8.84 | 15.1 | 
NCCCCc1ccc(CCCCN(CC[C@@H](N)Cc2ccccc2)Cc2ccccc2)s1 | 9.62 µM |  | 1.66 | 
CNCCCCCCCCc1ccc(CC2CCNCC2)s1 | 2.48 µM | 8.58 |  | 
NCCCCC#CCCCCCCCCN | 6.73 µM | 5.38 |  | 
NCCCCCCCCc1ccc(CCCCN)cc1 | 0.87 µM | 7.95 |  | 
Cc1cc(CCCCCCCCN)sc1CCCCN | 1.08 µM | 4.07 |  | 
N=C(N)NCCCCCCCCc1ccc(CCCCNC(=N)N)s1 | 0.77 µM |  | 3.95 | 
CN(C)CCCCCCCCc1ccc(CCCCN(C)C)s1 | 358 µM | 2.79 |  | 
CCCNCCCCCCCCc1ccc(CCCCNCCC)s1 | 114 µM | 2.98 |  | 
C=CCNCCCCCCCCc1ccc(CCCCNCC=C)s1 | 13.3 µM | 6.57 |  | 
c1ccc(CNCCCCCCCCc2ccc(CCCCNCc3ccccc3)s2)cc1 | 8.67 µM | 0.98 |  | 
NCCCCc1ccc(CCNC(=O)CNC(=O)CN)s1 | 111 µM |  | 5.48 | 
NCCCCc1ccc(CCCCNCCCN)s1 | 5.2 µM |  | 29 | 
CC(CN)C(=O)NCCCCc1ccc(CCCCN)s1 (stereo unspecified) | 24.7 µM |  | 10.3 | 
NCCCCc1ccc(CCCCNC(=O)CC(N)c2ccccc2)s1 (stereo unspecified) | 6.81 µM |  | 15 | 
NCCCCCCCCc1ccc(CCCN)s1 | 5.47 µM |  | 9.57 | 
NCCCCc1ccc(CCCCNC(=O)CCN)s1 | 1.19 µM |  | 51.4 | 
NCCCCCCCCCCCCN | 7.05 µM |  | 34.6 | 

Now from value to molecule:

IC50 (Glutamate NMDA receptor [1]) | spermine attenuation ratio (Glutamate NMDA receptor [2]) | spermine attenuation ratio (Glutamate NMDA receptor [3]) | EC50 (Glutamate NMDA receptor [4]) | SMILES
0.63 µM | 9.07 |  |  | NCCCCCCCCc1ccc(CC2CCNCC2)s1
5.28 µM | 6.94 |  |  | NCCCCCCCCCCCCCCN
15.2 µM | 7.67 |  |  | CN(C)CCCCCCCCc1ccc(CC2CCNCC2)s1
1.76 µM |  | 16.8 |  | NCCCCc1ccc(Cc2ccc(CCCCN)s2)s1
1.04 µM |  | 23.4 |  | N=C(N)NCCCCCCc1ccc(CCNC(=N)N)s1
0.31 µM |  | 6.29 |  | N=C(N)NCCCCCCCCc1ccc(CCCNC(=N)N)s1
5.3 µM | 7.7 |  |  | CNCCCCCCCCc1ccc(CCCCNC)s1
4.2 µM |  | 16.8 |  | NCCCCc1ccc(CCOCCOCCN)s1
282 µM |  |  | 1.9 µM | NCCCCc1ccc(CCNCCNCCN)s1
2.21 µM |  | 65.4 |  | CC(N)CC(=O)NCCCCc1ccc(CCCCN)s1 (stereo unspecified)
11.7 µM |  | 10.1 |  | NCCCCc1ccc(CCCCNC(=O)C(CN)c2ccccc2)s1 (stereo unspecified)
13.4 µM |  | 1.71 |  | NCCCCc1ccc(CCCCN(Cc2ccccc2)C(=O)C[C@@H](N)Cc2ccccc2)s1
53 µM |  | 75 |  | NCCCCCCCCNC(=O)CCN
1.13 µM | 2.96 |  |  | NCCCCCCCCc1ccc(Cc2ccccc2CN)s1
0.74 µM |  | 7.47 |  | N=C(N)NCCCCCCCc1ccc(CCCNC(=N)N)s1

— ChEMBL document CHEMBL1142883, “New polyamine-sensitive inhibitors of the NMDA receptor: syntheses and pharmacological evaluation” (Eur J Med Chem, 2007)
